What was measured:
Canis familiaris [1] = experiment: Percent change in heart rate (HR) in anesthetized open chest dogs after a iv dose of 1.875 mg/kg; type: functional, Canis lupus familiaris
Outline: (§1)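 Anesthetized open-chest dogs, one drug per animal. Compound is in DMF diluted to 10% in saline, or given as the HCl salt in saline. It is infused into the femoral vein by pump at 0.58-2.2 mL/min in 3-4 stepwise cumulative doses, each over 5 min after the prior peak. Readings are CF by right-ventricle strain gauge, dP/dtmax by Millar LV catheter, HR by cardiotachometer and MAP from femoral artery, as % change from predrug control.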

Canis familiaris [2] = experiment: Percent change in left ventricular pressure (dP/dtmax) in anesthetized dog after iv administration at 1.875 mg/kg; type: functional, Canis lupus familiaris, Heart left ventricle; outline: as §1
Canis familiaris [3] = experiment: Percent increase in contractile force (CF) in anesthetized open-chest dogs iv administration of 1.875 mg/kg; type: functional, Canis lupus familiaris
Outline: (§2)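 Anesthetized open-chest dogs. After a right thoracotomy, contractile force was recorded by a Walton Brodie strain gauge sutured to the right ventricle at 100 g baseline tension. Compound was given iv by infusion pump into a femoral vein, one drug per animal, in three to four stepwise increasing doses. Each dose ran over 5 min, starting once the previous dose's effect peaked. Values are % increase over predrug control vs cumulative mg/kg dose.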

Canis familiaris [4] = experiment: Percent change in mean arterial blood pressure (MAP) in anesthetized open chest dogs iv administration at 1.875 mg/kg; type: functional, Canis lupus familiaris; outline: as §1
Canis familiaris [5] = experiment: Change in heart rate of anaesthetized, open chest dogs following 0.875 mg/kg i.v. administration.; type: functional, Canis lupus familiaris; details: route intravenous; outline: as §1
Canis familiaris [6] = experiment: Change in heart contractile force of anaesthetized, open chest dogs following 0.875 mg/kg i.v. administration.; type: functional, Canis lupus familiaris; details: route intravenous; outline: as §1
Canis familiaris [7] = experiment: Percent change in mean arterial blood pressure (MAP) in anesthetized open chest dogs iv administration at 0.875 mg/kg; type: functional, Canis lupus familiaris; outline: as §1
Canis familiaris [8] = experiment: Change in left ventricular pressure of anaesthetized, open chest dogs following 0.875 mg/kg i.v. administration.; type: functional, Canis lupus familiaris, Heart left ventricle; details: route intravenous; outline: as §1
Canis familiaris [9] = experiment: Percent change in mean arterial blood pressure (MAP) in anesthetized open chest dogs iv administration at 0.8750 mg/kg; type: functional, Canis lupus familiaris; details: dose 0.875 mg/kg; outline: as §1
Canis familiaris [10] = experiment: Percent change in heart rate (HR) in anesthetized open chest dogs after a iv dose of 1.75 mg/kg; type: functional, Canis lupus familiaris; outline: as §1
Canis familiaris [11] = experiment: Percent change in left ventricular pressure (dP/dtmax) in anesthetized dog after iv administration at 1.75 mg/kg; type: functional, Canis lupus familiaris, Heart left ventricle; outline: as §1
Canis familiaris [12] = experiment: Percent increase in contractile force (CF) in anesthetized open-chest dogs iv administration of 1.75 mg/kg; type: functional, Canis lupus familiaris; outline: as §2
Canis familiaris [13] = experiment: Percent change in mean arterial blood pressure (MAP) in anesthetized open chest dogs iv administration at 1.75 mg/kg; type: functional, Canis lupus familiaris; outline: as §1
Canis familiaris [14] = experiment: Percent change in heart rate (HR) in anesthetized open chest dogs after a iv dose of 0.375 mg/kg; type: functional, Canis lupus familiaris; outline: as §1
Canis familiaris [15] = experiment: Percent increase in contractile force (CF) in anesthetized open-chest dogs iv administration of 0.375 mg/kg; type: functional, Canis lupus familiaris; outline: as §2
Canis familiaris [16] = experiment: Percent change in mean arterial blood pressure (MAP) in anesthetized open chest dogs iv administration at 0.3750 mg/kg; type: functional, Canis lupus familiaris; details: dose 0.375 mg/kg; outline: as §1
Canis familiaris [17] = experiment: Percent change in left ventricular pressure (dP/dtmax) in anesthetized dog after iv administration at 0.375 mg/kg; type: functional, Canis lupus familiaris, Heart left ventricle; outline: as §1
Canis familiaris [18] = experiment: Percent change in heart rate (HR) in anesthetized open chest dogs after a iv dose of 1 mg/kg; type: functional, Canis lupus familiaris; outline: as §1
Canis familiaris [19] = experiment: Percent change in heart rate (HR) in anesthetized open chest dogs after a iv dose of 0.025 mg/kg; type: functional, Canis lupus familiaris; outline: as §1
Canis familiaris [20] = experiment: 50% increase in contractile force in one to three anesthetized dogs administered intravenously; type: functional; details: Canis lupus familiaris, iv
Outline: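 Anesthetized dogs (one to three). Compound is infused iv in three to four stepwise increasing doses, each over 5 min once the previous effect has peaked. Contractile force is recorded with a Walton Brodie strain gauge on the right ventricle. The dose (μg/kg) giving a 50% rise over control CF is read from the dose-response curve, graphically (n < 3) or by linear regression (n ≥ 3).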

Canis familiaris [21] = experiment: Percent increase in contractile force (CF) in anesthetized open-chest dogs iv administration of 0.025 mg/kg; type: functional, Canis lupus familiaris; outline: as §1
Canis familiaris [22] = experiment: Percent change in mean arterial blood pressure (MAP) in anesthetized open chest dogs iv administration at 1 mg/kg; type: functional, Canis lupus familiaris; outline: as §1
Canis familiaris [23] = experiment: Percent change in mean arterial blood pressure (MAP) in anesthetized open chest dogs iv administration at 0.025 mg/kg; type: functional, Canis lupus familiaris; outline: as §1
Canis familiaris [24] = experiment: Contractile force in anesthetized open chest dogs id administration at 1.00 mg/kg; type: functional, Canis lupus familiaris; details: route intraduodenal
Outline: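 Anesthetized open-chest dogs. A 10-mL bolus is injected into the duodenum through a catheter placed 2 cm distal to the pylorus. Contractile force is measured with a Walton Brodie strain gauge sutured to the right ventricle, at a baseline tension of 100 g, and monitored continuously. Results are given as % increase from predrug control against cumulative dose.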

Canis familiaris [25] = experiment: Percent increase in left ventricular pressure (dP/dtmax) of anesthetized dog after id administration at 1 mg/kg; type: functional, Canis lupus familiaris, Heart left ventricle; details: route intraduodenal
Outline: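 Anesthetized open-chest dogs. Left ventricular pressure was measured by Millar catheter and dP/dtmax derived. Compound was given as a 10-mL bolus into the duodenum through a catheter placed 2 cm distal to the pylorus via flank incision. Dissolved in DMF diluted to 10% in saline, or as HCl salt in saline. Response is % change over predrug control, monitored continuously.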

Canis familiaris [26] = experiment: Percent change in left ventricular pressure (dP/dtmax) in anesthetized dog after iv administration at 0.025 mg/kg; type: functional, Canis lupus familiaris, Heart left ventricle; outline: as §1
Phosphodiesterase 3 = Phosphodiesterase 3 (Homo sapiens, UniProt Q14432+Q13370); experiment: Inhibition of phosphodiesterase fraction III in anesthetized open chest dogs; type: functional, Canis lupus familiaris; details: target entry is the homologue from another species
Outline: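 Enzyme is dog heart PDE-III, the third DEAE-cellulose fraction eluted at 800 mM sodium acetate. Compounds are tested at 0.01–1000 μM with 0.25 μM cAMP containing [³H]cAMP, in 0.05 M Tris-HCl pH 7.4 with 5 mM MgCl2. The reaction is stopped by heat, then snake venom converts product to adenosine. [³H]adenosine is counted by scintillation after Dowex separation. IC50 comes from ≥2 determinations, each in duplicate.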

SMILES | Change (Canis familiaris [1]) | Increase (Canis familiaris [2]) | Increase (Canis familiaris [3]) | Change (Canis familiaris [4]) | Increase (Canis familiaris [6]) | Increase (Canis familiaris [8]) | also measured
CNC(=O)c1c(O)nc(C)c2cc(OC)c(OC)cc12 | 0% | 17% | 2% | 4% | – | – | –
Cc1nc(O)c(Cl)c2cc3c(cc12)OCO3 | 28% | 51% | 88% | -22% | – | – | –
COc1ccc2cc(O)nc(C)c2c1OC | – | – | – | – | 62% | 51% | Change (Canis familiaris [5]): 10%; Change (Canis familiaris [7]): -6%
COC(=O)CCc1c(O)nc(C)c2cc3c(cc12)OCO3 | – | – | – | – | 131% | 118% | Change (Canis familiaris [5]): 38%; Change (Canis familiaris [9]): -21%
CNC(=O)CCc1c(O)nc(C)c2cc(OC)c(OC)cc12 | 7% | – | 62% | -5% | – | 40% | –
COc1cc2cc(O)nc(C)c2cc1OC | – | – | – | – | – | – | Change (Canis familiaris [10]): 25%; Increase (Canis familiaris [11]): 55%; Increase (Canis familiaris [12]): 100%; Change (Canis familiaris [13]): -32%
COc1cc2c(C)nc(O)c(CCC(N)=O)c2cc1OC | 11% | 29% | 49% | -9% | – | – | –
CCOc1cc2cnc(O)cc2cc1OC | 7% | 32% | 34% | 0% | – | – | –
COC(=O)CCc1c(O)nc(C(C)C)c2cc(OC)c(OC)cc12 | 7% | 17% | 15% | 3% | – | – | –
COc1cc2c(C)nc(O)c(CCC(=O)N(C)C)c2cc1OC | -2% | -5% | 16% | -14% | – | – | –
COc1ccc2[nH]c(=O)nc(C)c2c1OC [BEMARINONE] | – | – | – | – | – | – | Change (Canis familiaris [14]): 11%; Increase (Canis familiaris [15]): 71%; Change (Canis familiaris [16]): -6%; Increase (Canis familiaris [17]): 30%
CCc1c(O)nc(C)c2cc(OC)c(OC)cc12 | – | – | – | – | – | – | Change (Canis familiaris [18]): 22%; Change (Canis familiaris [19]): 13%; ED50 (Canis familiaris [20]): 0.012 mg/kg; Increase (Canis familiaris [21]): 143%; Change (Canis familiaris [22]): -22%; Change (Canis familiaris [23]): -12%; Increase (Canis familiaris [24]): 132%; Increase (Canis familiaris [25]): 92%; Increase (Canis familiaris [26]): 98%; IC50 (Phosphodiesterase 3): 2 µM
COc1ccc2c(C)nc(O)cc2c1OC | 3% | 13% | – | 1% | 28% | – | –
COc1cc2c(C)nc(O)c(Cl)c2cc1OC | – | – | – | – | 89% | 88% | Change (Canis familiaris [5]): 29%; ED50 (Canis familiaris [20]): 0.12 mg/kg; Change (Canis familiaris [9]): 1%; IC50 (Phosphodiesterase 3): 62 µM
COc1cc2c(C)nc(O)c(C3CCCC3)c2cc1OC | 5% | 22% | 46% | 3% | – | – | ED50 (Canis familiaris [20]): 1.88 mg/kg; IC50 (Phosphodiesterase 3): 128 µM
COC(=O)c1c(O)nc(C)c2cc(OC)c(OC)cc12 | 6% | 19% | 39% | -3% | – | – | –
CCc1nc(O)c(CCC(=O)OC)c2cc(OC)c(OC)cc12 | – | – | – | – | 47% | 33% | Change (Canis familiaris [5]): 10%; Change (Canis familiaris [9]): -3%
COC(=O)CCc1c(O)nc(C)c2c(OC)c(OC)c(OC)cc12 | – | – | – | – | 22% | 20% | Change (Canis familiaris [5]): 8%; Change (Canis familiaris [9]): -4%
